Measured values as given in ChEMBL document CHEMBL1165965, “Synthesis and structure-activity relationships of 1,2,3,4-tetrahydropyrido[2,3-b]pyrazines as potent and selective inhibitors of the anaplastic lymphoma kinase” (Bioorg Med Chem, 2010).

Tests used:
[1] = target: Tyrosine-protein kinase JAK1 (Homo sapiens) (UniProt P23458); test: Inhibition of JAK1 JH1 catalytic domain at 1 uM
How it was run: (§1)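 Single-concentration screen on the Ambit KINOMEscan platform, run against a panel of 250–400 kinases. Per-kinase inhibition was also summarized as S(90), the fraction of kinases inhibited by more than 90%.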

[2] = target: T1, Muscle, skeletal receptor tyrosine-protein kinase (Homo sapiens) (UniProt O15146); test: Inhibition of MUSK at 1 uM
T1 sequence (whole entry): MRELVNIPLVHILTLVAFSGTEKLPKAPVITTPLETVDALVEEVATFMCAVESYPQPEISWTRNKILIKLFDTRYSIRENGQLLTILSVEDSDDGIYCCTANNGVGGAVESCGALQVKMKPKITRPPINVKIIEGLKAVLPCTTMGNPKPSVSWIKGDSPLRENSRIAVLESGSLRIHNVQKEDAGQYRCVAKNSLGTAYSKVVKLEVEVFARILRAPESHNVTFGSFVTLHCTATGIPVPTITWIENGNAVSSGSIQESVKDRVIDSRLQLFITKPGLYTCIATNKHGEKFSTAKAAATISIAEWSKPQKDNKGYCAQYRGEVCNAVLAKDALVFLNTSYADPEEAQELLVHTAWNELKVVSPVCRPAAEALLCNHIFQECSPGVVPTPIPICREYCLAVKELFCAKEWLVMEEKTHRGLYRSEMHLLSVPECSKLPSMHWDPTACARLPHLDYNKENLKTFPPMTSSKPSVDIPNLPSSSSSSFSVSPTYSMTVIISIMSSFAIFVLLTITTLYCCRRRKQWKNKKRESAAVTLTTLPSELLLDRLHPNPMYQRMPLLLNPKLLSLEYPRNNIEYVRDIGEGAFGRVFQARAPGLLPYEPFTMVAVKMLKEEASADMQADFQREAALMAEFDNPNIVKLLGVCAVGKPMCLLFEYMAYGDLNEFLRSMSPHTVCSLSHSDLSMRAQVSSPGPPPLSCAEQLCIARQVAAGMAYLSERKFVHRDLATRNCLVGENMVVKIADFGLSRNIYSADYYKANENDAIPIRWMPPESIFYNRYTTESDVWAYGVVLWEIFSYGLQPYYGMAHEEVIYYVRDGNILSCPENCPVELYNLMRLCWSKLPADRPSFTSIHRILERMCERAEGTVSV

[3] = target: Myosin-IIIa (Homo sapiens) (UniProt Q8NEV4); test: Inhibition of MYO3A at 1 uM
Sequence of Myosin-IIIa (Homo sapiens) (Q8NEV4 whole entry): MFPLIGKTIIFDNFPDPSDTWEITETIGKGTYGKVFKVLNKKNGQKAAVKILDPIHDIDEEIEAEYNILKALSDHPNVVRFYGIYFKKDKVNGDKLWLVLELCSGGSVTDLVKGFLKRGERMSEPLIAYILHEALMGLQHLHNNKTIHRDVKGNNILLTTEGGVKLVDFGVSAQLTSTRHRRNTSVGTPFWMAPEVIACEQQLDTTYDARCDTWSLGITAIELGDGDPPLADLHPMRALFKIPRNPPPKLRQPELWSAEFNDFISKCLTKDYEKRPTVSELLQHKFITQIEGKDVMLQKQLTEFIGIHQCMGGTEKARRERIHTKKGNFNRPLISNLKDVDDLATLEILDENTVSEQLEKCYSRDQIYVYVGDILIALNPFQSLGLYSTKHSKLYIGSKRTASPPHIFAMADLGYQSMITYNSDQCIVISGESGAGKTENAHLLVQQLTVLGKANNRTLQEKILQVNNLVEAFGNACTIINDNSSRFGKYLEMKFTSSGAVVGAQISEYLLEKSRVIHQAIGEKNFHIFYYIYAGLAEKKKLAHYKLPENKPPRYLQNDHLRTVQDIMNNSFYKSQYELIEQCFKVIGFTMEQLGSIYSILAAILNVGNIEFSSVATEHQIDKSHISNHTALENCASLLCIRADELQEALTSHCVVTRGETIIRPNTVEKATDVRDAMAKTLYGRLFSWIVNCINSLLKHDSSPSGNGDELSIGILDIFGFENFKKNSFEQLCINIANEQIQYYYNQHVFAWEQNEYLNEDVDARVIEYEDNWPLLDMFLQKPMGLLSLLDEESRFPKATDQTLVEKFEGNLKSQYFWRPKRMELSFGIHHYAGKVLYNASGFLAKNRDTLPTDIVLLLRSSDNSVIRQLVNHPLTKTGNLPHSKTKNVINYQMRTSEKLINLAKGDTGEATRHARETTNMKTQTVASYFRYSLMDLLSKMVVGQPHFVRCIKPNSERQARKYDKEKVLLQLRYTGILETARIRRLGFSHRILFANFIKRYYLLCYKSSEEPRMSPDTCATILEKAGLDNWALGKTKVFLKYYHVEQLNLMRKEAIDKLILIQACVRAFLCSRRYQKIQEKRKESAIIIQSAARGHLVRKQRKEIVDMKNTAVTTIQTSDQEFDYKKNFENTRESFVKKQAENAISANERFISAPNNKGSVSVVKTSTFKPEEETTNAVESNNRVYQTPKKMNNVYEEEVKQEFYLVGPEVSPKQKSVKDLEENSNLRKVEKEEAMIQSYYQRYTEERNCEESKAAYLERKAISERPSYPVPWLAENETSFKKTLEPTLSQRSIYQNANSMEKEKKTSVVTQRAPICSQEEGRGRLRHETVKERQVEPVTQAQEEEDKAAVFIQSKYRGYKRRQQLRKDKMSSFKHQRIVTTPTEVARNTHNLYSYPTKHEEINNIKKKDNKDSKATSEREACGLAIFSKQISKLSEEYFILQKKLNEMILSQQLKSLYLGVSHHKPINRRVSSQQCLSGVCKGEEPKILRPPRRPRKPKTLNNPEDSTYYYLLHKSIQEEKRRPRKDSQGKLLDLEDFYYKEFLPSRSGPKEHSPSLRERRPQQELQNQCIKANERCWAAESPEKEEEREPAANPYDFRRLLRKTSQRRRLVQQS

[4] = target: Serine/threonine-protein kinase NIM1 (Homo sapiens) (UniProt Q8IY84); test: Inhibition of NIM1 at 1 uM
Sequence of Serine/threonine-protein kinase NIM1 (Homo sapiens) (Q8IY84 whole entry): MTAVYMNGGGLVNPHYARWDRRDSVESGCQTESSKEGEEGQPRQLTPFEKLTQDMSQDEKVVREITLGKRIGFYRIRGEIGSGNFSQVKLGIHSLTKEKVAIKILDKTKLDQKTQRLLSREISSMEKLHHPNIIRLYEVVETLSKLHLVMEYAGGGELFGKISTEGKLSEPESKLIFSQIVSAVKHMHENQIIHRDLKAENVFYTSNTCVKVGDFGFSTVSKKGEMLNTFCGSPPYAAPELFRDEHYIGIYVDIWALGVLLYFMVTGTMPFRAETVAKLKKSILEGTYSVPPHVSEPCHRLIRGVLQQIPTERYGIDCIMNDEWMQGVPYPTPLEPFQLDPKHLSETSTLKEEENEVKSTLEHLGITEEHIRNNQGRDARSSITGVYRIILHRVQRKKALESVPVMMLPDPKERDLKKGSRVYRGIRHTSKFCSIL

[5] = target: Serine/threonine-protein kinase OSR1 (Homo sapiens) (UniProt O95747); test: Inhibition of OSR1 at 1 uM
[6] = target: Platelet-derived growth factor receptor beta (Homo sapiens) (UniProt P09619); test: Inhibition of PDGFRB at 1 uM
[7] = target: Phosphatidylinositol 4-kinase beta (Homo sapiens) (UniProt Q9UBF8); test: Inhibition of PIK4CB at 1 uM
Sequence of Phosphatidylinositol 4-kinase beta (Homo sapiens) (Q9UBF8 2-816 limits assumed): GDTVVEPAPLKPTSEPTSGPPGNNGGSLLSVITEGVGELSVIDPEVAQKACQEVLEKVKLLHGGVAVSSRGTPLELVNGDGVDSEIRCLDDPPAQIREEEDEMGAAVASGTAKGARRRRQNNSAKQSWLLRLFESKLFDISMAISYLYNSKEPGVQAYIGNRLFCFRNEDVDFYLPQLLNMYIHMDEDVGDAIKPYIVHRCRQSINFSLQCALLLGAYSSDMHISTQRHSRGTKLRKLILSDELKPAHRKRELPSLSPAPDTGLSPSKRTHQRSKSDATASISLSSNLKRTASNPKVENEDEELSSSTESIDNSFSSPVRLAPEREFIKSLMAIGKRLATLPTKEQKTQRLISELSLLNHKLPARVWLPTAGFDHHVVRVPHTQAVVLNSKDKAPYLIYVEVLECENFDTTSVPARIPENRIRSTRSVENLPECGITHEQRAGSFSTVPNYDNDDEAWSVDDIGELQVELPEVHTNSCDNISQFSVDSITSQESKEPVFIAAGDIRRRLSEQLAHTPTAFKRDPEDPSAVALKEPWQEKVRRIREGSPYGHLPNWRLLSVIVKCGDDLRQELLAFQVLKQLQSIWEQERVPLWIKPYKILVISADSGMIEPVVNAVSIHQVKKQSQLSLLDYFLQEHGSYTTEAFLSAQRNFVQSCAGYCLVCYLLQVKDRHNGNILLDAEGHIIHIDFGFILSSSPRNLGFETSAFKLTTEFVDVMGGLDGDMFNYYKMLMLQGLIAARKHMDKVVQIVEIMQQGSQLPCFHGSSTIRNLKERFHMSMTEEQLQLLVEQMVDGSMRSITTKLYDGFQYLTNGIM

[8] = target: Serine/threonine-protein kinase PLK1 (Homo sapiens) (UniProt P53350); test: Inhibition of PLK1 at 1 uM
Sequence of Serine/threonine-protein kinase PLK1 (Homo sapiens) (P53350 whole entry): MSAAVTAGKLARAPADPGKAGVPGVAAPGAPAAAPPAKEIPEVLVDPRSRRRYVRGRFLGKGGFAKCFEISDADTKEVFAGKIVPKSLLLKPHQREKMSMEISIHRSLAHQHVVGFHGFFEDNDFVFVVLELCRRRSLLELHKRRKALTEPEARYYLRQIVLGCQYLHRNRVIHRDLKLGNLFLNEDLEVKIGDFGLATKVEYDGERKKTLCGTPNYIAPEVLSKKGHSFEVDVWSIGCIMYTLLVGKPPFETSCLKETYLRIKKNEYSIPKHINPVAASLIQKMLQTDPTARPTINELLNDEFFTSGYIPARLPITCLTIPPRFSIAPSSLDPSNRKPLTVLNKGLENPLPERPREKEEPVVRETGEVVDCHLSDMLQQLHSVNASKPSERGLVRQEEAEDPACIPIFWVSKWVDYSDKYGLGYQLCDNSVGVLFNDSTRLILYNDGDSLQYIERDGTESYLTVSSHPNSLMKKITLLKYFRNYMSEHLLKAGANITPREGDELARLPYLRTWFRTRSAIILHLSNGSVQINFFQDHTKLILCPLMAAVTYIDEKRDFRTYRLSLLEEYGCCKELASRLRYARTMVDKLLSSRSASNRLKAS

[9] = target: Serine/threonine-protein kinase PLK2 (Homo sapiens) (UniProt Q9NYY3); test: Inhibition of PLK2 at 1 uM
Sequence of Serine/threonine-protein kinase PLK2 (Homo sapiens) (Q9NYY3 whole entry, looked up): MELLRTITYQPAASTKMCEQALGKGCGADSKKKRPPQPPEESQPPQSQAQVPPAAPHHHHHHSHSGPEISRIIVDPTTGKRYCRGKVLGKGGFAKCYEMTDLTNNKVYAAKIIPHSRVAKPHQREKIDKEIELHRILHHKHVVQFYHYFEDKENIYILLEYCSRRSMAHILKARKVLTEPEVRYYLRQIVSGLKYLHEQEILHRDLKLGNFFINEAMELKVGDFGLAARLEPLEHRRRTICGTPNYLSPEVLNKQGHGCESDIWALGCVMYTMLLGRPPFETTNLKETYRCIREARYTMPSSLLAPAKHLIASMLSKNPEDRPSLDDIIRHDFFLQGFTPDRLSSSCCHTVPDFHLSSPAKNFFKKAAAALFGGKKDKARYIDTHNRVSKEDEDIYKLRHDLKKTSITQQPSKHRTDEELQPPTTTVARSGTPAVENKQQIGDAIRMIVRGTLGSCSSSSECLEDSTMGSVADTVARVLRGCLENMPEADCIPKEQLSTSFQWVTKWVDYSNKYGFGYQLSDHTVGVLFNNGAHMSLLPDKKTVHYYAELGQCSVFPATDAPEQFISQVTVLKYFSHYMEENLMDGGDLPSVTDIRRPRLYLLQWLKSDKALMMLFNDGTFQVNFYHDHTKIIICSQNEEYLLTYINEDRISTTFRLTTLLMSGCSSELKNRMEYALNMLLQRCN

[10] = target: Serine/threonine-protein kinase PRP4 homolog (Homo sapiens) (UniProt Q13523); test: Inhibition of PRP4 at 1 uM
[11] = target: RAC-alpha serine/threonine-protein kinase (Homo sapiens) (UniProt P31749); test: Inhibition of AKT1 at 1 uM
Sequence of RAC-alpha serine/threonine-protein kinase (Homo sapiens) (P31749 whole entry): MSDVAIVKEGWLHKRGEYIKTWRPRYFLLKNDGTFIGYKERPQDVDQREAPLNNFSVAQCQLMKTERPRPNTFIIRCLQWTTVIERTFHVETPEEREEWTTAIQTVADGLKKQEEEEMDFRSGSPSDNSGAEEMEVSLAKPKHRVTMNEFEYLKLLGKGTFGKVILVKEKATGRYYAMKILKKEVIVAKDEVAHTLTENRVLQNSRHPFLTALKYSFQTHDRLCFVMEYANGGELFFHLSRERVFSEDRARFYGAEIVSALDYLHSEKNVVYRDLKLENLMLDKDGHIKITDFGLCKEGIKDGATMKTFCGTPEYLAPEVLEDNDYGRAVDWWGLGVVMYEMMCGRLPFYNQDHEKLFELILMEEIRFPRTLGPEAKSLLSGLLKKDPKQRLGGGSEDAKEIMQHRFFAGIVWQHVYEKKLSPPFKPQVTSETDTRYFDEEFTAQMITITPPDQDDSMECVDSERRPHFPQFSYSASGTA
How it was run: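 Ambit KINOMEscan screen at a single concentration across a 250–400 kinase panel, recorded as percent inhibition. Selectivity was expressed as S(90), the fraction of kinases inhibited >90%.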

[12] = tested on: T2, Receptor-type tyrosine-protein kinase FLT3 (Homo sapiens), P36888 [N841I]; test: Inhibition of FLT3 N841I mutant at 1 uM; how it was run: as §1
T2 sequence (whole entry): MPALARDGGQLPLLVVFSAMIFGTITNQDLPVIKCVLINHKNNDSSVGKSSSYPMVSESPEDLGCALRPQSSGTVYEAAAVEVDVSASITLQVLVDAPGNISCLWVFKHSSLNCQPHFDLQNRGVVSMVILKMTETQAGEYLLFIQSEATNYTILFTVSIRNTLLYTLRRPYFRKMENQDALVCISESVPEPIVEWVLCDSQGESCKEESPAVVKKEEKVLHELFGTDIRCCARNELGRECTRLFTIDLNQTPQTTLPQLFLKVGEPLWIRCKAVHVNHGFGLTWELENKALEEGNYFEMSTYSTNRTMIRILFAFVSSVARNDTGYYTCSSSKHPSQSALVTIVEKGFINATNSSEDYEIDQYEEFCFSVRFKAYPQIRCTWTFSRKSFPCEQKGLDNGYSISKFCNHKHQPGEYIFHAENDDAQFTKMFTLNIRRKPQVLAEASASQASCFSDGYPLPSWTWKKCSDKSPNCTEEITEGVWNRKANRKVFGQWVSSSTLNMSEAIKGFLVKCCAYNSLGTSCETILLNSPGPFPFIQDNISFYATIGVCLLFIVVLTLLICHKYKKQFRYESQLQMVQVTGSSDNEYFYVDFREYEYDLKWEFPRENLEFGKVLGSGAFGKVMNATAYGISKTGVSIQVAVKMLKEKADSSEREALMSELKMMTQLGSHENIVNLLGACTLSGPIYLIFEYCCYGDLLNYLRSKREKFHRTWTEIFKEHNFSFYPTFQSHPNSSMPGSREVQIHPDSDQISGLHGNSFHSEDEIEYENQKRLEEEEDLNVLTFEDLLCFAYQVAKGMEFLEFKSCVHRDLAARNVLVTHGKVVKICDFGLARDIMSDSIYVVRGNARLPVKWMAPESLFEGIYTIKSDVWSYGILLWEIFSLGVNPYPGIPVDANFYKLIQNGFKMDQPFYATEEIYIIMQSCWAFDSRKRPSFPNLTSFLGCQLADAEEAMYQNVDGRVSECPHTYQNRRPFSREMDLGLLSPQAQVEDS

Structure (SMILES) | inhibition [1] | inhibition [2] | inhibition [3] | inhibition [4] | inhibition [5] | inhibition [6] | inhibition [7] | inhibition [8] | inhibition [9] | inhibition [10] | inhibition [11] | inhibition [12]
CN1CCN(c2ccc(-c3cnc4c(c3)N(Cc3cc(F)ccc3F)CCN4)cn2)CC1 | 88% | < 50% | < 50% | < 50% | < 50% | < 50% | < 50% | < 50% | < 50% | < 50% | < 50% | 84.6%
CN1CCN(c2ccc(-c3cnc4c(c3)N(Cc3cc(Cl)ccc3Cl)CCN4)cn2)CC1 | 89% | < 50% | < 50% | < 50% | < 50% | < 50% | < 50% | < 50% | < 50% | < 50% | < 50% | 93%
COC1CCN(C(=O)c2ccc(-c3cnc4c(c3)N(Cc3cc(Cl)ccc3C(F)(F)F)CCN4)cc2)CC1 | < 50% | < 50% |  |  |  | < 50% | < 50% | < 50% |  |  | < 50% | < 50%
CN1CCN(c2ccc(-c3cnc4c(c3)N(Cc3c(F)ccc(F)c3Cl)CCN4)cn2)CC1 | < 50% | < 50% | < 50% | < 50% | < 50% | < 50% | < 50% | < 50% | < 50% | < 50% | < 50% | 83%
O=C(c1ccc(-c2cnc3c(c2)N(Cc2cc(Cl)ccc2C(F)(F)F)CCN3)cc1)N1CCC(N2CCCC2)CC1 | < 50% | < 50% |  |  |  | 76.4% | < 50% | < 50% |  |  | < 50% | 96.1%

More lines, now with the values ahead:

inhibition [1] | inhibition [2] | inhibition [3] | inhibition [4] | inhibition [5] | inhibition [6] | inhibition [7] | inhibition [8] | inhibition [9] | inhibition [10] | inhibition [11] | inhibition [12] | Structure (SMILES)
96% | < 50% | < 50% | < 50% | < 50% | < 50% | < 50% | < 50% | 82% | < 50% | < 50% | 92% | CC(=O)N1CCN(c2cc(-c3cnc4c(c3)N(Cc3cc(Cl)ccc3C(F)(F)F)CCN4)ccn2)CC1
 | < 50% |  |  |  | < 50% | < 50% | < 50% |  |  | < 50% | < 50% | O=C(O)c1ccc(-c2cnc3c(c2)N(Cc2cc(Cl)ccc2C(F)(F)F)CCN3)cc1
< 50% | < 50% |  |  |  | < 50% | < 50% | < 50% |  |  | < 50% | < 50% | O=C(c1ccc(-c2cnc3c(c2)N(Cc2cc(Cl)ccc2C(F)(F)F)CCN3)cc1)N1CCCCC1
93% | < 50% | < 50% | < 50% | < 50% | < 50% | < 50% | < 50% | < 50% | < 50% | < 50% | < 50% | CN1CCN(c2ccc(-c3cnc4c(c3)N(Cc3cc(Cl)ccc3C(F)(F)F)CCN4)cn2)CC1
78% | < 50% | < 50% | < 50% | < 50% | 92% | < 50% | < 50% | < 50% | < 50% | < 50% | 100% | FC(F)(F)c1ccc(Cl)cc1CN1CCNc2ncc(-c3ccnc(N4CCNCC4)c3)cc21
